PMC4058332 (ChemMedChem, 2013)
“Also recorded” adds a separate entry of the source.

How the values were obtained:
MDA-MB-231 cells [1] = assay: Apoptosis assay, flow cytometry with Annexin V-FITC and PI staining; assay type: cell-based; conditions: 24 h; for Percentage apoptosis: Annexin V-positive/PI-negative cells; for Percentage necrosis: Annexin V-positive/PI-positive cells
Procedure, shortened: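 MDA-MB-231 cells exposed 24 h to test compound at increasing concentrations or 1% DMSO, stained with Annexin V-FITC and PI, and analysed by flow cytometry. Apoptotic = Annexin V-positive/PI-negative; necrotic = Annexin V-positive/PI-positive, each as % of cells.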

MDA-MB-231 cells [2] = assay: Cell viability by MTT at 16 h, time frame of invasion and migration studies; assay type: cell-based
Procedure, shortened: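 MDA-MB-231 viability read by MTT after 16 h exposure to test compound, matching the time frame of the invasion and migration assays.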

[3] = system: phospho-p44/42 MAPK in MDA-MB-231 cells; assay: Western blot analysis of p44/42 MAPK phosphorylation; assay type: cell-based; conditions: 50 μM, 30 min, serum starved cells on fibronectin
Procedure, shortened: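 Serum-starved MDA-MB-231 cells (1.5 × 10^6/well) plated on wells coated with 30 ng μl-1 fibronectin, with 50 μM test compound or DMSO, for 30 min. Lysed in RIPA with protease/phosphatase inhibitors. 30 μg protein run on 10% SDS-PAGE and blotted. Probed overnight at 4°C with phospho-p44/42 (Thr202/Tyr204) or total p44/42 antibodies (1:2000), then fluorescent secondaries; actin loading control.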

MDA-MB-231 migration = assay: Wound healing migration assay; assay type: cell-based
Procedure, shortened: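 Confluent MDA-MB-231 monolayers scratched with a pipette tip, washed, and cultured in complete medium with test compound. Wound closure measured as distance between wound edges in three random regions immediately after wounding and at 16 h and 40 h, by microscopy.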

MDA-MB-231 invasion = assay: Matrigel Boyden chamber invasion assay; assay type: cell-based
Procedure, shortened: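 Matrigel invasion chambers; insert underside coated with 30 ng μl-1 fibronectin overnight at 4 °C; inserts equilibrated 2 h in serum-free medium. After 4 h starvation, 5 × 10^4 MDA-MB-231 cells in 0.1% FBS medium with test compound or 1% DMSO placed upper; 10% FBS medium with same compound lower. After 16 h at 37°C, invaded cells methanol-fixed, hematoxylin-stained, counted in ten 200× fields.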

[4] = molecular target: urokinase receptor (uPAR) (UniProt Q03405); assay: fluorescence polarisation
Sequence of urokinase receptor (uPAR) (Q03405 23-305): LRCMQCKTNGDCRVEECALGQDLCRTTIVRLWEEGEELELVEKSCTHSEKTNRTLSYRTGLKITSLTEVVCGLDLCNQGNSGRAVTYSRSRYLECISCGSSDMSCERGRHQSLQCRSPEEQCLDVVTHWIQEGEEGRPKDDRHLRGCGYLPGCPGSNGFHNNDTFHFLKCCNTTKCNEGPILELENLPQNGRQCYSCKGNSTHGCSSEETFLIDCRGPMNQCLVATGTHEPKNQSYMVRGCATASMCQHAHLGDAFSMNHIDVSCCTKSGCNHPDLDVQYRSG

uPAR = uPAR (Homo sapiens, UniProt Q03405); assay: Fluorescence polarization competition assay, displacement of AE147-FAM peptide; assay type: binding; conditions: uPAR 320 nM, AE147-FAM 100 nM
Sequence of uPAR (Q03405 23-335): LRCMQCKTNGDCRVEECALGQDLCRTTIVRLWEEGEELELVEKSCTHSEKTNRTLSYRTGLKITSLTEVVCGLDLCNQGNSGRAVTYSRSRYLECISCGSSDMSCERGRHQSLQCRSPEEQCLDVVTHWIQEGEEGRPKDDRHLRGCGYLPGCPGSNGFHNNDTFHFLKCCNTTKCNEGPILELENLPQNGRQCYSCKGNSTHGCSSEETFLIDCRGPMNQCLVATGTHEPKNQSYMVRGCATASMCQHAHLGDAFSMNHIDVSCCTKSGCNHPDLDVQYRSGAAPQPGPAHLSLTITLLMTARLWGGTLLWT
Procedure, shortened: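 Competition binding: test compound diluted in DMSO, then in PBS with 0.01% Triton X-100 (final 100 μM to 0.046 μM). uPAR preincubated with compound ≥15 min, then fluorescein-labelled AE147 peptide added (final uPAR 320 nM, peptide 100 nM, DMSO 2%). Duplicate wells; polarization read at ex 485/em 530 nm. mP values converted to % inhibition; Ki from an online Ki calculator.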

[5] = system: NF-κB, HIF1α and ERK in MDA-MB-231 cells; assay: Luciferase reporter assay; assay type: cell-based; conditions: 25 μM
Procedure, shortened: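 MDA-MB-231 cells transfected with pathway-focused reporters (NF-κB, hypoxia, MAPK/ERK); medium switched to complete DMEM (10% FBS) 16 h after transfection. Test compound (25 μM) added at 46 h; dual-luciferase readout (firefly/Renilla) at 48 h. Fold change = normalized ratio of treated reporter divided by that of untreated reporter; triplicate.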

MDA-MB-231 cells [6] = assay: Cell viability by MTT assay, 3 days; assay type: cell-based; conditions: Homo sapiens, MDA-MB-231, read-out: IC50, MTT
Procedure, shortened: (§1)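 Cells (10^4/well) plated overnight, then exposed to test compound or DMSO control for 3 days. Viability by MTT, absorbance 570 nm with 630 nm reference. Culture: MDA-MB-231 and PANC-1 in DMEM, AsPC-1 in RPMI medium, each with 10% FBS and 1% penicillin/streptomycin, 37°C, 5% CO2.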

[7] = system: MDA-MB-231 matrix metalloproteinase (MMP-9) activity; assay: Gelatin zymography; assay type: cell-based; conditions: read-out: IC50, MMP-9 activity, 24 h treatment
Procedure, shortened: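 MDA-MB-231 cells treated with test compound 24 h in serum-free medium. Conditioned medium concentrated and run on 7.5% SDS gels with 1 mg/mL gelatin. Gels washed twice in 2.5% Triton X-100 (30 min, room temperature), incubated 36 h at 37 °C in 50 mM Tris-HCl pH 7.6, 200 mM NaCl, 10 mM CaCl2, 0.02% Brij 35. Coomassie-stained; clear MMP-9 bands quantified by imaging.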

MDA-MB-231 cell adhesion = assay: Cell adhesion to fibronectin; assay type: cell-based; conditions: Homo sapiens, MDA-MB-231, read-out: IC50, cell adhesion
Procedure, shortened: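 Wells coated with 15 ng μl-1 fibronectin overnight at 4 °C, blocked 1 h with 2% BSA/PBS. MDA-MB-231 cells serum-starved 4 h, suspended at 2.5 × 10^4 cells ml-1 in 0.1% FBS DMEM with test compound at various concentrations or DMSO, and held 90 min at 37 °C. Washed three times with PBS; adherent cells by MTT (570/630 nm).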

AsPC-1 cells = assay: Cell viability by MTT assay, 3 days; assay type: cell-based; conditions: Homo sapiens, ASPC1, read-out: IC50, MTT
Procedure, shortened: as §1

PANC-1 cells = assay: Cell viability by MTT assay, 3 days; assay type: cell-based; conditions: Homo sapiens, PANC-1, read-out: IC50, MTT
Procedure, shortened: as §1

| Ki (uPAR; Ki) [µM] | Compound | Percentage apoptosis (MDA-MB-231 cells [1]; 1 μM) [%] | Percentage necrosis (MDA-MB-231 cells [1]; 1 μM) [%] | Percentage apoptosis (MDA-MB-231 cells [1]; 10 μM) [%] | Percentage necrosis (MDA-MB-231 cells [1]; 10 μM) [%] | Percentage apoptosis (MDA-MB-231 cells [1]; 25 μM) [%] | Percentage necrosis (MDA-MB-231 cells [1]; 25 μM) [%] | Percentage apoptosis (MDA-MB-231 cells [1]; 50 μM) [%] | Percentage necrosis (MDA-MB-231 cells [1]; 50 μM) [%] | effect on p44/42 MAPK phosphorylation [3] | also measured |
| --- | --- | --- | --- | --- | --- | --- | --- | --- | --- | --- | --- |
| 28.3 | Cc1ccc(-n2ncc(C(=O)NCCc3ccc(F)cc3)c2C2CCNCC2)cc1C [1g, 1-(3,4-dimethylphenyl)-N-(4-fluorophenethyl)-5-(piperidin-4-yl)-1H-pyrazole-4-carboxamide] | – | – | – | – | – | – | – | – | – | – |
| 17.2 | Cc1ccc(-n2ncc(C(=O)Nc3ccccc3OCc3ccccc3)c2C2CCNCC2)cc1C [1f, N-(2-(benzyloxy)phenyl)-1-(3,4-dimethylphenyl)-5-(piperidin-4-yl)-1H-pyrazole-4-carboxamide] | 3 | 7 | 45 | 15 | 76 | 8 | 61 | 21 | significantly impaired | effect on NF-κB, HIF1α and ERK reporter pathways [5]: impaired all three pathways; IC50 (MDA-MB-231 cells [6]): 25 µM; IC50 [7]: 28 µM; IC50 (MDA-MB-231 cell adhesion): ~25 µM; IC50 (AsPC-1 cells): 14 µM; inhibition at 10 µM (MDA-MB-231 cells [2]; Homo sapiens, MDA-MB-231, 16 h, read-out: inhibition of cell growth): 20%; IC50 (PANC-1 cells): 22 µM; inhibition at 25 µM (MDA-MB-231 migration; Homo sapiens, MDA-MB-231, read-out: inhibition of cell migration): 70%; effect on invasion (MDA-MB-231 invasion; 10 μM): inhibited invasion; effect on invasion (MDA-MB-231 invasion; 25 μM): completely inhibited invasion; also recorded: complete inhibition of invasion; IC50 (MDA-MB-231 invasion; Homo sapiens, MDA-MB-231, read-out: IC50, invasion): < 10 µM |
| 51.2 | COc1cc(NC(=O)c2cnn(-c3ccc(C)c(C)c3)c2C2CCNCC2)cc(C(F)(F)F)c1 [1e, 1-(3,4-dimethylphenyl)-N-(3-methoxy-5-(trifluoromethyl)phenyl)-5-(piperidin-4-yl)-1H-pyrazole-4-carboxamide] | – | – | – | – | – | – | – | – | – | – |
| 31.9 | CCCc1ccc(NC(=O)c2cnn(-c3ccc(C)c(C)c3)c2C2CCNCC2)cc1 [1i, 1-(3,4-dimethylphenyl)-5-(piperidin-4-yl)-N-(4-propylphenyl)-1H-pyrazole-4-carboxamide] | 11 | 7 | 6 | 9 | 46 | 10 | 86 | 12 | significantly impaired | – |
| 63.3 | Cc1ccc(-n2ncc(C(=O)Nc3ccc(C(C)C)cc3)c2C2CCNCC2)cc1C [1h, 1-(3,4-dimethylphenyl)-N-(4-isopropylphenyl)-5-(piperidin-4-yl)-1H-pyrazole-4-carboxamide] | – | – | – | – | – | – | – | – | – | – |

Further lines, the compound ahead of its results:

| Compound | Ki (uPAR; Ki) [µM] | Percentage apoptosis (MDA-MB-231 cells [1]; 1 μM) [%] | Percentage necrosis (MDA-MB-231 cells [1]; 1 μM) [%] | Percentage apoptosis (MDA-MB-231 cells [1]; 10 μM) [%] | Percentage necrosis (MDA-MB-231 cells [1]; 10 μM) [%] | Percentage apoptosis (MDA-MB-231 cells [1]; 25 μM) [%] | Percentage necrosis (MDA-MB-231 cells [1]; 25 μM) [%] | Percentage apoptosis (MDA-MB-231 cells [1]; 50 μM) [%] | Percentage necrosis (MDA-MB-231 cells [1]; 50 μM) [%] | effect on p44/42 MAPK phosphorylation [3] | also measured |
| --- | --- | --- | --- | --- | --- | --- | --- | --- | --- | --- | --- |
| CCOc1ccccc1NC(=O)C1CC(=O)N(c2ccc(OC)cc2)C1c1ccc(OC)cc1 (stereo not shown) [compound 3, N-(2-ethoxyphenyl)-1,2-bis(4-methoxyphenyl)-5-oxopyrrolidine-3-carboxamide] | – | 2 | 6 | 1 | 3 | 2 | 8 | 4 | 7 | no inhibition | cytotoxicity (MDA-MB-231 cells [2]; 25 μM, MTT at 16 h): not cytotoxic; effect on migration (MDA-MB-231 migration; 25 μM, wound healing): no effect on migration; effect on invasion (MDA-MB-231 invasion; 25 μM): moderate inhibition of invasion; inhibition at 25 µM (MDA-MB-231 invasion; Homo sapiens, MDA-MB-231, read-out: inhibition of cell invasion): 50% |
| fluorescently-labeled AE147 peptide AE147-FAM | – | – | – | – | – | – | – | – | – | – | Kd [4]: 0.499 µM |
| COc1ccc(N2C(=O)CCC(C(=O)Nc3ccc(OC)cc3OC)C2c2ccc(F)cc2)cc1 (stereo not drawn) [compound 4, anti-N-(2,4-dimethoxyphenyl)-2-(4-fluorophenyl)-1-(4-methoxyphenyl)-6-oxopiperidine-3-carboxamide] | – | 4 | 3 | 2 | 14 | 3 | 6 | 3 | 5 | no inhibition | Ki (uPAR): 18.9 µM |
